Most compounds without a hit are left out; they make up all but 0.79% or so of the library.
mIAP activ = increases mouse intestinal alkaline phosphatase activity. activation factor at 10 µM. AID 2805. 330,000 tested, 0.24% active. muIAP, CDP-Star luminescence, 30 min; active compounds read high; 1 = vehicle-only enzyme signal, 0 = enzyme-free wells;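 active = activation factor of at least 2 at 20 µM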
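also added = chemiluminescent substrate CDP-Star | test system = mouse IAP enzyme | signal = chemiluminescence readout | compound = DMSO-dissolved test compounds | incubation = 30 min at room temperature | benchmarks = DMSO wells, no-enzyme wells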
hIAP activ = increases human intestinal alkaline phosphatase activity; purified human IAP, CDP-Star luminescence, 30 min; active compounds read high; 1 = vehicle-only enzyme, 0 = enzyme-free background; activation factor at 10 µM; 330,000 tested, 0.16% active;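 active = activation factor of the enzyme at least 2-fold when tested at 20 µM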
Target sequence (P09923 whole entry, looked up): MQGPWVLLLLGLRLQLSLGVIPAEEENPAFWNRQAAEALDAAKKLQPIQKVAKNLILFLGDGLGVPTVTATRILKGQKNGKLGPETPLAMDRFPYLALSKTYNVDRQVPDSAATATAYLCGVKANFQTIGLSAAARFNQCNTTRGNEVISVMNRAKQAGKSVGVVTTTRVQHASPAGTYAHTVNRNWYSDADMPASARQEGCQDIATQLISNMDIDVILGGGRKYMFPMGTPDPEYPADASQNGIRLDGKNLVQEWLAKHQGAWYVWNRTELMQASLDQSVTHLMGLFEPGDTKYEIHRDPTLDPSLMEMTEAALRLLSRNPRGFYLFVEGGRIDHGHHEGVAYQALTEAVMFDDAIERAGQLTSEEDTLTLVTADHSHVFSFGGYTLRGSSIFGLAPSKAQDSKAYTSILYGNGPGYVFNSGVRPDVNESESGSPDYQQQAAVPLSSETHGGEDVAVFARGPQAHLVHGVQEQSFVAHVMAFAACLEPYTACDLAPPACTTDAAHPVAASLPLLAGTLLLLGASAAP
bIAP inhibitor = blocks bovine intestinal alkaline phosphatase activity | purified bovine IAP, CDP-star luminescence, 30 min | inhibition, % at 20 µM | 190,000 tested, under 10 active;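 active = over 50% inhibition of intestinal alkaline phosphatase at 20 µM in the single-dose screen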
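Assay system: bovine IAP enzyme; medium: DEA buffer 100 mM, pH 9.8, with MgCl2 1.0 mM, ZnCl2 0.02 mM; doses: 20 µM single dose; incubation: enzyme reaction for 30 min at room temperature; detection: CDP-star luminescence signal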
hIAP inh = blocks human intestinal alkaline phosphatase; P09923; purified IAP, CDP-Star luminescence, 30 min; inhibition, % at 10 µM; 330,000 tested, 0.12% active;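 active = inhibition reaching a set limit with compound at 10 µM in the primary screen, cut at about 35% in these data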;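 also: plate controls were DMSO wells with enzyme for no effect and no-enzyme buffer wells for full effect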
mIAP block = mouse IAP inhibition | purified mouse IAP, CDP-Star luminescence, 30 min | inhibition, % at 10 µM | 330,000 tested, 0.2% active | AID 2806;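 active = inhibition of at least 40% at 10 µM in the primary screen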;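 also: plate controls were DMSO with enzyme for no effect and no enzyme wells for full effect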
bIAP activator = intestinal alkaline phosphatase (bovine) activation | purified bovine IAP, CDP-star luminescence, 30 min; active compounds read high; fold of DMSO-control signal, blank-subtracted | activation factor at 20 µM | 200,000 tested, 0.17% active;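 active = activation factor of 2 or more at 20 µM, a signal rise over negative controls twice the positive control's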
Numbers without * were called inactive; i = inactive; / = not tested or not shown.

SMILES	mIAP activ	hIAP activ	bIAP inhibitor	hIAP inh	mIAP block	bIAP activator
O=C(N/N=C/c1ccc(O)cc1)c1cc(-c2ccc3c(c2)OCO3)n[nH]1	0.86	0.65	11	36*	14	0.9
CC(C)(C)c1ccc(S(=O)(=O)Nc2noc3ccccc23)cc1	1	0.94	/	6	-4	/
CCOP(=O)(OCC)C(NC(=O)Nc1ccc(Cl)cc1)c1ccccc1 (stereo unspecified)	2*	1.3	2	-33	-103	1
Cc1cn(C2CC(OC(=O)C(C)C)C(CO)O2)c(=O)[nH]c1=O (stereo unspecified)	0.96	1.2	/	-17	4	/
O=C(COC(=O)c1ccc(S(=O)(=O)NCc2ccco2)cc1)Nc1ccccc1OC(F)F	0.9	1.1	-136	-6	10	2.4*
Cc1ccc(-n2cc(CN(C)Cc3ncc[nH]3)c(-c3cccc(C)c3)n2)cc1	1	1.4	-253	-43	-4	3.5*
CS(=O)(=O)Cc1ccc(C(=O)NNC(=O)c2cc(-c3ccccc3)n[nH]2)cc1	0.79	1.3	/	-26	21	/
Cc1ccc(N(CC(=O)O)S(C)(=O)=O)cc1Cl	1	1	2	0	-1	1
CC1=C(C#N)C(=O)N(C2CCS(=O)(=O)C2)C(=O)/C1=C\c1ccco1 (stereo unspecified)	0.53	1.1	/	-8	47*	/
C[C@H](CO)N1C[C@H](C)[C@@H](CN(C)C(=O)NC2CCCCC2)Oc2ccc(NC(=O)Nc3ccc(C(F)(F)F)cc3)cc2C1=O	2.3*	1.1	/	-10	-130	/
CCCNC(=S)NC1CC2CCCC(C1)N2Cc1ccc(F)cc1 (stereo unspecified)	1.5	1.2	/	-21	-54	/
Cc1cc(-c2csc(N)n2)c(C)n1C	0.83	0.91	2	9	17	1
Cc1ccc(NC(=S)NCc2ccc3[nH]c4c(c3c2)CCCC4)cc1	2.4*	0.89	6	11	-141	0.9
O=C(/C=C/c1ccco1)NC(=S)Nc1cccc([N+](=O)[O-])c1	0.41	1.1	-3	-6	60*	1
COc1cc(NC(=O)c2ccc3c(c2)OCO3)c2ncccc2c1	0.98	1	i	-4	2	11*
COc1cc(/C=C2/C(=O)NN(c3cccc(F)c3)C2=O)ccc1OC(=O)c1ccco1	0.89	0.84	-109	16	11	2.1*
Cc1ccc(NC(=O)NC2CCCc3ccccc32)cc1 (stereo unspecified)	1.5	0.96	/	4	-55	/
N#Cc1cccc(NC(=O)CSc2sc3c(O)cc(=O)[nH]c3c2C#N)c1	0.84	1.1	/	-6	16	/
Cc1ccc(-c2cc(C(=O)Nc3cc(C)ccc3C)[nH]n2)c(O)c1	0.96	1.5	9	-49	4	0.9
COc1ccc(S(=O)(=O)N2CCCOC2CNC(=O)C(=O)NCCc2ccco2)cc1 (stereo unspecified)	1	1.1	/	-7	-1	/
COc1ccc(OC)c(C2CC(=O)N3CN(c4ccccc4)CSC3=C2C#N)c1 (stereo unspecified)	0.63	0.98	5	2	37	0.9
O=S(=O)(Nc1cc(Sc2ncn[nH]2)c(O)c2ccccc12)c1ccccc1	0.93	1.1	2	-8	7	1
O=C1CC(c2ccco2)CC(O)=C1C=Nc1cc(Cl)ccc1Cl (stereo unspecified)	0.6	0.98	-2	2	40	1
COc1ccc(S(=O)(=O)N2CCN(C(=O)c3ccc(NC(C)=O)cc3)CC2)cc1	1	0.83	/	17	-3	/
Cc1cc(NC(=O)Nc2ccccc2F)ccc1Br	3.1*	1.1	6	-5	-205	0.9
SMILES	mIAP activ	hIAP activ	bIAP inhibitor	hIAP inh	mIAP block	bIAP activator
O=C(COC(=O)CC1CC2CCC1C2)NCc1ccccc1 (stereo unspecified)	1.1	1	/	-4	-8	/
C[C@H](CO)N1C[C@H](C)[C@@H](CN(C)C(=O)Nc2ccc(C(F)(F)F)cc2)Oc2ccc(NC(=O)Nc3ccccc3)cc2C1=O	2.4*	1.1	/	-10	-143	/
CCOc1ccc(CCNC(=O)c2ccc3c(c2)NC(=O)C2CCCN32)cc1OCC (stereo unspecified)	2*	0.92	/	8	-103	/
O=C(OCc1ccccc1)N1CCCC1/C=C/CN1CCOCC1 (stereo unspecified)	0.91	0.98	2	2	9	1
CC(C)(C)CN1CCNC(=O)C1CC(=O)N1CCN(c2ccccc2)CC1 (stereo unspecified)	1.1	1	/	-3	-6	/
O=C(NCc1ccc2c(c1)OCO2)c1cc(-c2ccccc2)c(N2CCOCC2)s1	1.8	1.2	/	-18	-81	/
COc1ccc(-c2ccc(-c3cc(=O)oc4c(C(C)C)ccc(C)c34)cc2)cc1	0.9	/	/	/	10	/
CC(C)n1cc(C(=O)NC2CC(C)(C)Cc3c2cnn3-c2ccccc2)cn1 (stereo unspecified)	1	1.2	/	-23	-5	/
O=C(Nc1ccccc1)Nc1nc(-c2ccc(F)cc2)cs1	2.5*	0.95	19	5	-153	0.8
COC(=O)Nc1sc2c(c1C(=O)NC1CC1)CCCCCC2	0.82	0.84	3	16	18	1
Cc1cccc(NC(=O)COC(=O)c2ccccc2-c2nc3ccccc3s2)c1C	1	0.89	-421	11	0	5.2*
Cn1cc(NC(=O)Nc2ccc(C(F)(F)F)cc2)c(C(F)(F)F)n1	2.9*	1.2	/	-15	-190	/
CC(O)CNc1nc2ccccc2n1-c1ncnc2sc3c(c12)CCC3 (stereo unspecified)	1.4	1.1	-105	-8	-44	2.1*
CC(NC(=O)c1cnccn1)c1ccc(S(N)(=O)=O)cc1 (stereo unspecified)	0.98	1	/	-2	2	/
COc1cc(NC(=S)NCCC(c2ccccc2)c2ccccc2)c(OC)cc1Cl	3.5*	0.99	2	1	-248	1
CC(C)Sc1nnc(CNC(=O)C23CC4CC(CC(C4)C2)C3)n1C1CCCCC1	0.94	1	20	0	6	0.8
COc1ccccc1-c1cn(S(=O)(=O)c2ccc(F)cc2)nc1N	0.91	1.1	23	-6	9	0.8
N#C/C(=C/c1ccc(N2CCCCC2)o1)C(=O)Nc1ccc(Cl)cc1	0.77	0.62	25	38*	23	0.8
CC(=O)Nc1ccc(S(=O)(=O)NCC(=O)NNC(=O)COc2c(C)cccc2C)cc1	0.59	1.8	/	-83	41*	/
COc1ccc(-n2c(=S)[nH]c3cc(C(=O)NCc4cccnc4)ccc3c2=O)cc1	0.94	1	/	0	6	/
Cc1ccc2nc(N3C(=O)C(O)=C(C(=O)c4ccc(C)o4)C3c3ccco3)sc2c1 (stereo unspecified)	0.5	1.2	/	-22	50*	/
CCCOc1ccc(C(=O)NCC(c2ccco2)N(C)C)cc1OC (stereo unspecified)	0.98	0.98	-1	2	2	1
Cn1cc(C(=O)Nc2ccc(Cl)cc2)c(C(F)(F)F)n1	0.95	1	12	0	5	0.9
CC(=O)Nc1ccc(C2=NN(c3ccccc3)C(c3cccs3)C2)cc1 (stereo unspecified)	2.3*	1.2	-29	-16	-131	1.3
CCO[C@@H]1OC(C(=O)N2CCN(Cc3ccc4c(c3)OCO4)CC2)=C[C@H](c2cn(C(C)=O)c3ccccc23)[C@H]1CCCO	0.57	1.1	-2	-10	43*	1

Assay outcomes from PubChem BioAssay.
